ATG4B inh = ATG4B protease inhibitors, primary screen, biochemical, fluorescence, uHTS; actives 0.51% (n = 340,000); inhibition, % at 8.33 µM; ATG4B cleavage of LC3-PLA2, NBD-HPC fluorescence, 1 h; Cysteine protease ATG4B (Homo sapiens), Q9Y4P1; in the data active means inhibition above about 40%
HNF4A DNA FP = change in binding of human HNF4A to DNA, primary screen, biochemical, fluorescence polarization, FITC-DNA; activity change, % at 10 µM; AID 1224865, 2016; actives 0.3% (n = 360,000); 1 h; Hepatocyte nuclear factor 4-alpha (Homo sapiens), P41235; in the data active means activity change above about 30%, passing the limit was not always enough
Rpn11 block = Rpn11 (PSMD14) deubiquitinase inhibitors, primary screen, biochemical, fluorescence polarization, uHTS; 26S proteasome non-ATPase regulatory subunit 14 (Homo sapiens), O00487; human 26S proteasome, Ub4-pepOG fluorescence polarization; 20S core pre-blocked with epoxomicin; inhibition, % at 20 µM; actives 0.59% (n = 360,000); AID 588493, 2011;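 active means inhibition at 20 µM, scaled to each plate's controls, above about 33%, limit read from the data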
CSN deneddyl inh = inhibitors of CSN-mediated cullin deneddylation, primary screen, biochemical, fluorescence polarization, uHTS. COP9 signalosome complex subunit 5 (Homo sapiens), Q92905. Purified CSN, SCF-Nedd8-OG deneddylation. inhibition, % at 12.5 µM. actives 0.38% (n = 360,000);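 active means pattern-corrected inhibition above about 35%, with an unprinted fluorescence ratio check between 0.5 and 1.5, limit read from the data, passing the limit was not always enough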;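 further: 0% = enzyme with substrate and 100% = substrate without enzyme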
Target sequence (Q92905 whole entry, looked up, one chain of several): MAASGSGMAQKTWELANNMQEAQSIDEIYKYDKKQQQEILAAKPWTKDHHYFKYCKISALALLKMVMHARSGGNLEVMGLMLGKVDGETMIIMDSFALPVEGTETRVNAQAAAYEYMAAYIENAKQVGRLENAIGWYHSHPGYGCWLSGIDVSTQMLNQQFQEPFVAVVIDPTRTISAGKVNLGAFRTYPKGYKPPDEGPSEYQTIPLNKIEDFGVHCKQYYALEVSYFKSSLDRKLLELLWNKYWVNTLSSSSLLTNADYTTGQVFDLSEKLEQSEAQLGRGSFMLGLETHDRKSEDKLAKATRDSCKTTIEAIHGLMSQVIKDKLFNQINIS
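Assay system: purified human Csn5 enzyme expressed in HEK293T cells; measure: % inhibition; also added: SCFSkp2-Nedd8OG substrate at 10 nM final; technique: fluorescence polarization; times: reaction 90 min, room temperature; medium: Tris buffer pH 7.5, NaCl, DTT, Tween-20, trehalose, ovalbumin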
SENP1 FRET inh = human SENP1 catalytic domain inhibitors, primary screen, biochemical, FRET, uHTS; actives 0.21% (n = 360,000); Sentrin-specific protease 1 (Homo sapiens), Q9P0U3; AID 624204, 2012; inhibition, % at 10 µM; recombinant SENP1 catalytic domain, CyPet-SUMO1-YPet FRET cleavage;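 active means inhibition at least 30% at 10 µM, raw YFP signal under a set limit, fluorescence ratio 0.5 to 1.5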;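 further: 0% = enzyme with DMSO and 100% = no enzyme wells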
Target sequence (Q9P0U3 419-644 limits assumed): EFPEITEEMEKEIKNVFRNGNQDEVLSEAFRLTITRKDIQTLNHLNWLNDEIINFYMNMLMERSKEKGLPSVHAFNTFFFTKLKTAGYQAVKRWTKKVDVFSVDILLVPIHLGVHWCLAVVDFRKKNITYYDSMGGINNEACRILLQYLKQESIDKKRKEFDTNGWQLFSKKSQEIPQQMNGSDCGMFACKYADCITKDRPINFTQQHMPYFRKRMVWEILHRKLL
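Test system: recombinant human SENP1 catalytic domain, His6-tagged / Medium: pH 8 Tris buffer with EDTA, NaCl, BME, BSA, NP40, catalase / Also added: SUMO1 FRET substrate flanked by Cypet and Ypet, 25 nM / Times: 50 min reaction at room temperature / Signal: FRET, CFP and YFP emission / Control set: no-enzyme low control and enzyme-plus-DMSO high control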
TPT1 inhibitor = Candida albicans TPT1 enzyme inhibitors, primary screen, biochemical, fluorescence polarization. tRNA 2'-phosphotransferase TPT1 (Candida albicans SC5314). recombinant caTPT1, FP RNA substrate dephosphorylation. inhibition, % at 5 µM. actives 0.81% (n = 300,000). AID 1962, 2009;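 active means inhibition above the mean of all tested compounds plus 3 SD, set per screening campaign, cut at about 24% in these data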;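 further: plate controls were DMSO alone for no effect and ferristatin control at 100 nM for full effect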
TPT1 inh confirm = Candida albicans TPT1 inhibitors, confirmation, biochemical, fluorescence polarization, triplicate; shares compounds with TPT1 inhibitor; recombinant caTPT1, RNase T1 coupled; inhibition, % at 5 µM; actives 74% (n = 2,400); AID 2149, 2009;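 active means inhibition above the primary screen limit, the mean inhibition of all tested compounds plus 3 SD, cut at about 25% in these data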
RNase T1 inh = RNase T1 inhibitors, counter-screen for TPT1 inhibitor project, biochemical, fluorescence polarization. AID 2153, 2009. RNase T1 cleavage, 1536-well. inhibition, % at 5 µM. shares compounds with TPT1 inhibitor. actives 83% (n = 2,400);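 active means inhibition above the solvent-only control well mean plus 3 SD, limit set per screening run, cut at about 23% in these data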;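 further: plate controls were DMSO wells with enzyme for no effect and wells without RNase T1 for full effect; inhibitors block cleavage so intact labeled substrate keeps polarization high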
Target sequence (P00651 whole entry, looked up): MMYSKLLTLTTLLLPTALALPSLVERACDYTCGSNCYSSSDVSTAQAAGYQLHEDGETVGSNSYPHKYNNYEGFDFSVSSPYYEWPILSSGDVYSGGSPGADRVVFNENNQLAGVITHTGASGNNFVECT
Active calls of the source: *; nt = no result given. A selection: hits, their analogues and other compounds. The true share with any hit is near 2%.

SMILES | ATG4B inh | HNF4A DNA FP | Rpn11 block | CSN deneddyl inh | SENP1 FRET inh | TPT1 inhibitor | TPT1 inh confirm | RNase T1 inh
CN(C)c1ccc(N/C=C/C(=O)c2ccc(F)cc2)cc1 | -2.4 | 43.5* | 45.6* | 12.9 | 66.7* | 36.0* | 49.1* | 58.7*
COc1ccc(/C=C2\CCC(C3CCCC3)C2=O)c(OC)c1OC (stereo not given) | -2.3 | -3.2 | -0.6 | 0.8 | 0.8 | 3.4 | nt | nt
CCOC(=O)C1CCN(C(=O)COC(=O)Cc2ccc(Cl)cc2)CC1 | -2.4 | -2.0 | -3.5 | 0.6 | 0.2 | -4.7 | nt | nt
CCCn1c(/C=C/c2ccco2)nc2ccccc21 | 3.6 | 3.7 | 18.6 | 14.0 | -25.3 | 25.0* | 38.3* | 50.9*
O=C(CCCCl)NC1=NN(c2ccccc2)C(=O)C1 | -0.4 | 0.5 | 1.2 | -3.4 | 0.6 | 35.1* | 7.2 | 7.9
CN(C)c1ccc(/C=C(\NC(=O)c2ccccc2)C(=O)N/N=C/c2ccc(C(=O)O)cc2)cc1 | -3.6 | 4.2 | 32.8 | 4.3 | -24.4 | 33.3* | 19.7 | 29.4*
CCOc1ccc(Br)cc1S(=O)(=O)Nc1nc(CN2CCOCC2)nc2sc(C)c(C)c12 | 0.9 | 4.8 | 24.5 | 9.7 | -2.9 | 31.1* | 27.2* | 35.0*
O=S1(=O)NC2c3ccccc3CC2O1 (stereo not given) | -1.6 | 3.1 | -2.1 | -4.8 | -0.3 | -1.7 | nt | nt
O=C(O)C1(Nc2ccc([N+](=O)[O-])cc2[N+](=O)[O-])CCCC1 | 7.8 | 1.7 | 2.7 | 1.6 | 1.7 | nt | nt | nt
CC(C)(C)c1ccc(C(=O)NNc2cc(Cl)cc(Cl)c2)cc1 | -0.3 | -2.8 | -1.9 | -0.9 | -0.5 | -5.0 | nt | nt
COc1ccc(/C=N/NC(=O)c2ccc(O)cc2)cc1CN1CCCc2ccccc21 | -1.7 | 4.6 | 7.2 | -2.4 | -5.9 | 31.3* | 39.9* | 54.2*
COc1ccc(CCC2=NCCN2C(CC(C)C)c2nc3ccccc3[nH]2)cc1 (stereo not given) | nt | -6.1 | -2.0 | -0.6 | 2.3 | nt | nt | nt
NC(=O)c1cccc(CC(=O)c2ccccc2)c1 | 3.7 | 2.5 | -4.1 | -1.5 | 0.8 | 74.5* | 8.2 | 12.9
CC(=O)Oc1ccccc1/C=C/c1nc2ccccc2c(=O)o1 | 32.6 | 4.1 | 25.7 | 11.7 | 3.1 | -0.3 | nt | nt
CN(C)S(=O)(=O)c1ccc(C(=O)NCc2cccs2)cc1 | 0.4 | -0.7 | -3.5 | -6.5 | 0.6 | 11.1 | nt | nt
COc1nn(-c2nc(-c3ccccc3)cc(C(F)(F)F)n2)cc1[N+](=O)[O-] | 0.8 | 1.2 | -1.3 | -2.0 | 0.8 | 54.5* | 1.6 | 5.0
CCOc1cc(/C=C2\N=C(SC(C)C(N)=O)N(c3ccc(OC(F)F)cc3)C2=O)ccc1O (stereo not given) | -13.5 | 129.5 | nt | 104.2 | -31.0 | 100.8* | 116.7* | 112.8*
Cc1ccc2nc(NC(=O)CN3C(=O)NC4(CCCC4)C3=O)sc2c1 | -8.6 | 4.9 | -4.9 | 4.6 | -0.7 | 0.7 | nt | nt
CCN1CCc2nc(NC(=O)c3ccc4c(c3)OCCO4)sc2C1 | -11.0 | 17.2 | 31.4 | 11.0 | -24.5 | 35.7* | 21.5 | 28.2*
COc1cc(/C=C2\CC/C(=C\c3cc(OC)c(OC)c(OC)c3)C2=O)cc(OC)c1OC | -3.7 | -0.4 | 12.4 | 8.4 | -29.4 | 39.0* | 48.3* | 56.7*
COc1cccc(C2=CC(c3ccc(N(C)C)cc3)n3nnnc3N2)c1 (stereo not given) | 1.4 | 5.6 | 30.3 | 0.9 | -35.6 | 28.5* | 11.4 | 16.7
CCCn1c(NC(=O)c2ccccc2)nc2ccccc21 | 20.3 | -1.3 | 2.1 | 0.0 | -3.4 | 2.5 | nt | nt
CCN1CCN(Cc2c(O)ccc3c2O/C(=C\C=C\c2ccccc2OC)C3=O)CC1 | 29.6 | 46.9* | nt | 29.2 | -18.7 | 52.9* | 63.6* | 68.4*
Cc1c(C(=O)NCc2cccc(C(F)(F)F)c2)sc(=O)n1Cc1ccc(S(=O)(=O)N(C)C)cc1 | nt | 0.7 | 9.6 | -3.0 | -2.0 | nt | nt | nt
CC(=O)c1ccc(-c2ccc(/C=C(/Sc3n[nH]c(C)n3)C(=O)O)o2)cc1 | 1.4 | 25.1 | nt | 21.3 | -33.9 | 77.7* | 79.1* | 91.2*
SMILES | ATG4B inh | HNF4A DNA FP | Rpn11 block | CSN deneddyl inh | SENP1 FRET inh | TPT1 inhibitor | TPT1 inh confirm | RNase T1 inh
CC(C)(C)c1ccc(C(=O)CC(=O)c2cc(Cl)ccc2O)cc1 | -0.5 | -1.1 | 3.3 | -2.1 | 3.1 | -1.4 | nt | nt
CN(C)/C=C/C(=O)/C=C/c1cn(-c2ncc(C(F)(F)F)cc2Cl)c2ccccc12 | 9.2 | 8.1 | 19.2 | 5.9 | -24.8 | 31.6* | 17.3 | 20.1
Cc1ccc(NC(=O)Nc2nnc(-c3ccncc3)s2)cc1C | -4.5 | -11.7 | -1.1 | 16.1 | -31.9 | -0.2 | nt | nt
COc1ccc(N(CC(=O)NCc2ccco2)S(=O)(=O)c2ccc(C)cc2)cc1OC | -2.1 | -2.6 | -1.4 | 3.7 | 0.0 | 0.8 | nt | nt
CCOc1ccccc1N1CCN(C(=S)NCc2ccco2)CC1 | 3.9 | 2.3 | -5.6 | -1.1 | -2.5 | -2.0 | nt | nt
O=C(CCN1C(=O)/C(=C/c2cccs2)SC1=S)Nc1ccc(C(=O)O)cc1 | -2.4 | 8.2 | 25.2 | 9.8 | 2.8 | 30.7* | 28.6* | 38.5*
CCCCOC(=O)Nc1nnc(CCc2ccccc2)s1 | -2.6 | -2.9 | 7.2 | 2.3 | -3.0 | -0.1 | nt | nt
Cc1cccc(C(=O)N2CCC[C@H]2C(=O)N2CCC[C@H]2C(=O)NCc2ccncc2)c1 | nt | 1.3 | nt | -8.3 | 2.2 | nt | nt | nt
O=C(CN1C(=O)C2CCCCC2C1=O)OCC(=O)c1ccc(F)cc1 (stereo not given) | 8.9 | 0.2 | -5.3 | -3.4 | 0.6 | nt | nt | nt

Compound activity as filed in PubChem BioAssay.
